These results are taken from the array DNA melting data of Ke et al. (doi:10.1101/2024.01.08.574731).

Series [1] is described as follows: melting temperature; fluorescence melt of hairpins on a sequencing array, two-state fit, raised by 9.35 °C to match UV melts. Particulars: sodium 0.088 M. The essentials: (§1)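 Melting temperature and folding enthalpy were derived from bootstrapped two-state fits. The fitted temperatures were raised by 9.35 °C to agree with UV melts, and four replicates were combined by inverse variance. The underlying data were Cy3 fluorescence images of library hairpins, with annealed Cy3 and quencher oligos, on a sequenced MiSeq flow cell in 50 mM Na-HEPES pH 8.0, 25 mM NaCl, taken in 2.5 °C steps up to 60 °C, normalised to pre-quench Cy3 and to control constructs.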

Series [2] in a line: folding enthalpy; higher = less favourable; fluorescence melt of hairpins on a sequencing array, two-state fit. To be noted: sodium 0.088 M. In outline: as §1

For GGATTACGAAAGTAGTCC (((.(((....))).))), in series [1], the Tm is 50.9 °C. In series [2], the folding enthalpy was -37.5 kcal/mol.
The corresponding values for GGATTAGGAAACTAACCC ((.((((....)))).)) are 30.1 °C and -17.3 kcal/mol.
The corresponding values for GGATTCCGAAAGGAGTCC (((.(((....))).))) are 55.6 °C and -41.6 kcal/mol.
The corresponding values for GGATTCGAAAGAATATCC ((((((....)))..))) are 30.3 °C and -9.96 kcal/mol.
For the sequence GGATTCGAAAGAATCC ((((((....)))))), the Tm in series [1] worked out at 62.9 °C. Further, the folding enthalpy in series [2] was -37.9 kcal/mol.
The matching figures for GGATTCGAAAGAATTCC ((((((....))).))): 42.6 °C and -20.4 kcal/mol.
On to GGATTCGGAAACGAACCC ((.((((....)))).)), for which the Tm in series [1] stood at 45.6 °C. In addition, in series [2], the folding enthalpy is -25.6 kcal/mol.
The corresponding values for GGATTCGGAAACGAATCC (((((((....))))))) are 67.1 °C and -35.8 kcal/mol.
Turning to GGATTCGGAAACGAGTCC (((.(((....))).))), the Tm in series [1] is 51.1 °C. Moreover, the folding enthalpy in series [2] was -35.7 kcal/mol.
With GGATTTCGAAAGAATTCC (((.(((....))).))), the Tm in series [1] came out at 42 °C. In addition, the folding enthalpy in series [2] is -31.1 kcal/mol.
The matching figures for GGATTTGCGAAAGCATCC (((..(((....)))))): 38.9 °C and -16.4 kcal/mol.
The matching figures for GGCAAAGGAAACTCTGCC ((((.((....)).)))): 36.2 °C and -32.1 kcal/mol.
Take GGCAACCGAAAGGTGCC (((.(((....)))))): in series [1], the Tm turned out to be 66.4 °C. Besides, the folding enthalpy in series [2] is -33.6 kcal/mol.
As to GGCAACGAAAGTTAGCC ((((((....))).))), in series [1], the Tm is 53.9 °C. Moreover, the folding enthalpy in series [2] was -37.5 kcal/mol.
The corresponding values for GGCAACGAAAGTTCAGCC ((((((....)))..))) are 41.1 °C and -24.4 kcal/mol.
The matching figures for GGCAACGAAAGTTCCGCC ((((((....)))..))): 48.4 °C and -21.4 kcal/mol.
Consider GGCAACGAAAGTTTCGCC ((((((....)))..))), for which the Tm in series [1] is 41.8 °C. Besides, in series [2], the folding enthalpy is -19 kcal/mol.
Regarding GGCAACGAAAGTTTGCC ((((((....))).))), the Tm in series [1] came to 56.4 °C. Further, in series [2], the folding enthalpy is -45.8 kcal/mol.
The corresponding values for GGCAACGGAAACGCTGCC ((((.((....)).)))) are 53.6 °C and -41.8 kcal/mol.
Take GGCAACGGAAACGTCACC ((..(((....)))..)): in series [1], the Tm is 26 °C. The folding enthalpy in series [2] was -13.9 kcal/mol.
With GGCAACGGAAACGTTACC ((.((((....)))).)), in series [1], the Tm was 45.1 °C. Besides, in series [2], the folding enthalpy is -29.8 kcal/mol.
The matching figures for GGCAATCGAAAGATGGCC (((.(((....))).))): 57.8 °C and -41.9 kcal/mol.
The corresponding values for GGCAATGGAAACATTGCC (((((((....))))))) are 67 °C and -42.1 kcal/mol.
The corresponding values for GGCAATGGAAACGTTGCC (((((.(....).))))) are 54.5 °C and -56.8 kcal/mol.
With GGCAATGGAAACGTTGTC (.(((.(....).))).), in series [1], the Tm was 35.8 °C. In addition, the folding enthalpy in series [2] was -25.9 kcal/mol.
On to GGCACAGAAATGTGCC ((((((....)))))), for which the Tm in series [1] is 66.5 °C. For the same sequence, in series [2], the folding enthalpy is -35.9 kcal/mol.
The matching figures for GGCACAGGAAACCATGCC ((((..(....)..)))): 36.1 °C and -16.3 kcal/mol.
The matching figures for GGCACAGGAAACTACGCC (((..((....))..))): 39.8 °C and -29.9 kcal/mol.
For GGCACCCGAAAGGGCGCC (((.(((....))).))), the Tm in series [1] amounted to 69 °C. The folding enthalpy in series [2] was -31.7 kcal/mol.
GGCACCGAAAGGTGAGCC ((((((....)))..))): the Tm in series [1] was determined as 52.6 °C. Further, the folding enthalpy in series [2] was -13.3 kcal/mol.
The corresponding values for GGCACCGAAAGGTTGGCC ((((((....)))..))) are 53.3 °C and -28.1 kcal/mol.
With GGCACCGCGAAAGCGGCC (((..(((....)))))), the Tm in series [1] worked out at 40 °C. Besides, in series [2], the folding enthalpy is -8.53 kcal/mol.
The matching figures for GGCACCGGAAACAGTGCC (((((.(....).))))): 53.9 °C and -30.9 kcal/mol.
The matching figures for GGCACCGGAAACGGTGTC (.(((((....))))).): 59.9 °C and -24.8 kcal/mol.
As to GGCACGGGAAACCACGCC (((..((....))..))), in series [1], the Tm is 46.2 °C. Moreover, in series [2], the folding enthalpy is -28.8 kcal/mol.
Regarding GGCACGGGAAACCGCGCC (((.(((....))).))), the Tm in series [1] was found to be 63.5 °C. Also, the folding enthalpy in series [2] is -44.1 kcal/mol.
The corresponding values for GGCACGGGAAACTGTGCC (((((.(....).))))) are 62.2 °C and -41.4 kcal/mol.
